Laboratory results taken from article PMC4028150 (Chembiochem : a European journal of chemical biology, 2013).
Where a SMILES comes first, the peptide text is derived from it. Where no end group is shown, it is not given here.

T1: TRF1_(TRFH) (residues 58-268) (UniProt P54274 58-268)
T1 sequence (looked up): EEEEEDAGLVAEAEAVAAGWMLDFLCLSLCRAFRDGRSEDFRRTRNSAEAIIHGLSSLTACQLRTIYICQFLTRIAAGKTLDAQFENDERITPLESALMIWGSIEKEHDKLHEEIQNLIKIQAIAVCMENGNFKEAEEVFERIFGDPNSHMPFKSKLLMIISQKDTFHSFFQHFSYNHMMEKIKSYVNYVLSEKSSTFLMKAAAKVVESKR


Experiments:
[1] = target: SCF^Fbx4 (Fbx4-dependent TRF1 ubiquitination) (UniProt P54274); test: In vitro TRF1 ubiquitination assay; assay type: biochemical; conditions: versus wild-type peptide (IC50 = 205.9 µM)
Method in brief: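 TRF1ΔMyb (E. coli; Ni-NTA, tag cleaved, gel filtration, Mono-Q/Mono-S) was prelabelled with GST-cyclin B/Cdk1 in 50 mM Tris pH 8.0, 10 mM MgCl2, 10 mM ATP and 2 µCi [γ-33P]ATP for 1 hr, then kinase-depleted on glutathione resin. It was incubated with E1, UbcH5a, SCFFbx4, ubiquitin, methylated ubiquitin, energy-regenerating system and increasing peptide at 30°C for 2.5 hrs. SDS-PAGE and phosphorimaging followed. IC50 came from loss of polyubiquitination.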

[2] = tested on: SCF^Skp2 (p27 ubiquitination); test: In vitro p27 ubiquitination assay; assay type: biochemical; conditions: E1, hCdc34 (E2), Cks1, p27 phosphorylated by cyclin E-Cdk2, SCF^Skp2; 2 hrs, 30°C; Figure S3
[3] = target: T1, TRF1_(TRFH) (residues 58-268); test: fluorescence polarisation

Molecule | decrease of IC50 compared to wild-type peptide [1] | effect on the ubiquitination of p27 [2] | Kd [3] [µM]
CC[C@H](C)[C@H](NC(=O)[C@@H]1CCCN1C(=O)[C@@H](N)CCSC)C(=O)N[C@@H](Cc1ccccc1)C(=O)N[C@@H](Cc1c[nH]c2ccccc12)C(=O)N[C@@H](CCCCN)C(=O)N[C@@H](Cc1ccccc1)C(=O)N[C@@H](Cc1c[nH]cn1)C(=O)N[C@@H](CCCNC(=N)N)C(=O)N[C@@H](CCSC)C(=O)N[C@@H](CO)C(=O)N[C@@H](CCCCN)C(=O)N[C@@H](CCSC)C(=O)NCC(=O)N[C@H](C(=O)NCC(N)=O)[C@@H](C)O [Design 1] (H-MPIFWKFHRMSKMGTG-NH2) | more than 6 fold | no effect | 
KKMDVCGGLSD-NH2 (also: 7-hydroxycoumarin-3-carboxylic acid label, position not given here) [Control 2] |  |  | > 10000
SMTWRGKPAHMIFGKM-NH2 (also: 7-hydroxycoumarin-3-carboxylic acid label, position not given here) [Control 1] |  |  | > 250
MPCFYLAHEL-NH2 (also: 7-hydroxycoumarin-3-carboxylic acid label, position not given here) [Wild-Type peptide (Fbx4 residues 339-348)] |  |  | 41.8
MPIFWKFHRMSKMGTG-NH2 (designed binder, also: 7-hydroxycoumarin-3-carboxylic acid label, position not given here) [Design 1] |  |  | 23.3
MPIFWKAHRMSKMGTG-NH2 (designed binder, also: 7-hydroxycoumarin-3-carboxylic acid label, position not given here) [Design 3] |  |  | 17.3
MPIAWKFHRMSKMGTG-NH2 (designed binder, also: 7-hydroxycoumarin-3-carboxylic acid label, position not given here) [Design 2] |  |  | 47.8
